From ChEMBL document CHEMBL1135766, “Synthesis of conformationally constrained analogues of linezolid: structure-activity relationship (SAR) studies on selected novel tricyclic oxazolidinones” (2002)

What was measured:
Enterococcus faecium = assay: In vitro antibacterial activity against Enterococcus faecium ATCC 12202 (E.fm 154) vancomycin resistant
Staphylococcus aureus [1] = assay: In vitro antibacterial activity against methicillin resistant Staphylococcus aureus ATCC 33591 (S. a. 019); assay type: functional
How it was run: (§1)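 Broth microdilution MIC per NCCLS guidelines in Mueller Hinton medium. Doubling dilutions from 256 to 1 μg/mL, inoculum (1–5) × 10⁵ CFU/mL, incubated overnight in ambient air at 35 °C. MIC is the lowest concentration giving complete growth inhibition. Linezolid and vancomycin served as controls.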

Staphylococcus aureus [2] = assay: In vitro antibacterial activity against Staphylococcus aureus ATCC 29213 (S. a. 035); assay type: functional
How it was run: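 Broth microdilution per NCCLS guidelines in Mueller Hinton medium. Doubling dilutions 256–1 μg/mL; inoculum (1–5) × 10⁵ CFU/mL; plates incubated overnight at 35 °C in ambient air. MIC read as the lowest concentration giving complete growth inhibition. Linezolid and vancomycin served as controls.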

Staphylococcus aureus [3] = assay: In vitro antibacterial activity against Staphylococcus aureus ATCC 49951 (S. a. 213); assay type: functional
How it was run: as §1

Enterococcus faecalis [4] = assay: In vitro antibacterial activity against Enterococcus faecalis ATCC 29212 (E. f. 034) vancomycin sensitive; assay type: functional
How it was run: as §1

Enterococcus faecalis [5] = assay: In vitro antibacterial activity against Enterococcus faecalis NCTC 12201 (E. f. 153) vancomycin resistant; assay type: functional
How it was run: as §1

Measured: MIC

O=C1CCC(=O)N1C[C@H]1CN(c2cc(F)c3c(c2)OC[C@@H]2CCCN32)C(=O)O1
> 32 µg/mL: all assays above
